# Bioassay records deposited in PubChem BioAssay by several laboratories.
# bCat KO growth: beta-catenin-lacking colon tumor cell growth suppression; AID 818; HCT116 beta-catenin knockout viability, CellTiter-Glo, 60 h; active compounds read low; actives 1.5% (n = 140,000); viability, % at 10 µM;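 active = viability at or under a set limit, the compound median less 4 SD, cut at about 6% in these data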;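 also: 0% = Hyamine 1622 control at 20 µM and 100% = untreated cell control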
# Dynein transport: blocks dynein driven cargo transport along microtubules | 3617.4 mouse cells, GR-EGFP nuclear translocation imaging; test concentration mostly 20 µM; stimulated with dexamethasone, 1 µM; active compounds read low | actives 0.47% (n = 220,000) | z-score, hits read low;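 active = plate z-score of nuclear minus cytoplasmic receptor signal below a set negative limit, without overly bright fluorescence or cell loss, cut at about -3.5 in these data, passing the limit was not always enough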;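 also: z-score of nuclear minus cytoplasmic ring GR-EGFP intensity difference per well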
#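 Buffer or medium: tet-free, stripped-serum medium; Also added: dexamethasone, 1.0 µM final; Technique: high-content fluorescence imaging after fixation; Times: 48 h induction, 1 h compound, 30 min dex at 37 °C; Read-out: per-cell GR-EGFP intensity, nucleus versus surrounding cytoplasmic ring, well-averaged.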
# Autophagy mod: autophagy modulation, high-content screen; MEF GFP-LC3 puncta imaging; test concentration mostly 10 µM; calls only at 10 µM (by protocol); actives 0.98% (n = 190,000);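 active = percentage of spot-positive cells more than 3 SD above its plate mean, without a fluorescence outlier flag or 80% toxicity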;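 also: spot-positive cell cutoff set from DMSO-treated cells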
# HCT116 PTEN-null: suppresses growth of cells with PTEN deletion; HCT116 PTEN-null viability, CellTiter-Glo, 60 h; active compounds read low; viability, % at 10 µM; actives 1.2% (n = 140,000); AID 827;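 active = viability at or below a set limit, 4 SD under the median of all tested compounds, cut at about 3.7% in these data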;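 also: PTEN knockout HCT116 line with beta catenin targeted HCT116 as companion control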
# Lmaj promast: inhibitors of Leishmania major promastigote growth; Leishmania major promastigotes, resazurin fluorescence viability; inhibition, % at 10 µM; actives 9% (n = 200,000); AID 1063; in the data active = inhibition above about 50%;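 also: promastigotes grown with compound for 44 hours at 28 °C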
# Starred values were filed as active, the others as inactive; i = inactive; . = not tested or not shown; + = active, no number. This is a sample that favours compounds with a hit; in the whole collection about 9.2% have one here.
SMILES,bCat KO growth,Dynein transport,Autophagy mod,HCT116 PTEN-null,Lmaj promast
CCC(c1nnnn1C(C)(C)C)N(Cc1cccs1)Cc1cc2cc(C)c(C)cc2n2nnnc12 (centres undefined),.,1.9,i,.,78*
Cc1ccc(-n2nnnc2SCC(=O)Nc2ccccc2N2CCCCC2)cc1C,65,0.63,i,71,34
Cc1cccc(-n2cc(-c3ccccc3)c3c(NN4CCOCC4)ncnc32)c1,50,1.8,i,37,63*
Fc1ccccc1CNCCC(Cc1ccccc1)c1ccc2c(c1)OCO2 (centres undefined),44,-0.24,i,44,66*
COc1ccccc1NS(=O)(=O)c1cc(NC(=O)c2sccc2C)ccc1N1CCCC1,.,-0.71,i,.,64*
Cc1cc(C(=O)N/N=C/C=C/c2ccccc2)n[nH]1,.,-0.3,.,.,.
Cn1cnnc1SCC(=O)c1c(N)n(Cc2ccccc2)c(=O)n(C)c1=O,.,0.0078,i,.,-2
O=c1c2ccccc2nc(SCc2ccc([N+](=O)[O-])cc2)n1-c1ccccc1,69,-0.35,i,68,54*
Cc1ccc(Nc2nc(N/N=C\c3ccc4c(c3)OCO4)nc(N3CCOCC3)n2)cc1,.,-1.2,i,.,54*
COc1cccc2sc(Nc3nc(-c4ccccn4)cs3)nc12,4.3*,-0.37,i,2.6*,100*
CN1CCN(c2nc(-c3ccc(Cl)s3)cs2)CC1,.,1,i,.,85*
Cc1cc(C)c(OCC(O)CN2CCN(c3ccccn3)CC2)c(C)c1 (centres undefined),.,0.4,i,.,-4
Fc1ccc(-c2cn(-c3ccccc3)c3[n+]2CCS3)cc1,.,-0.94,.,.,.
CCn1cc(CNC(=O)CCSc2nc(-c3ccco3)cc(C(F)(F)F)n2)cn1,67,-0.54,i,54,7
CCOc1ccc2c(C)nc(NC3=NC(C)(C)C=C(C)N3)nc2c1,12,-0.76,i,9,101*
CS(=O)(=O)N(CC(=O)N1CCC(C(N)=O)CC1)c1ccc(Cl)c(C(F)(F)F)c1,102,-0.025,i,93,-9
CC1=Nc2ccccc2N=C(NC(=O)CN2CCN(c3ccccc3)CC2)C1c1ccccc1 (centres undefined),.,-0.23,i,.,1
Cc1ccsc1C(=O)N1CCC(CO)(Cc2ccccc2)CC1,.,-1,i,.,8
O=C(CN1CCC(C(=O)O)CC1)Nc1ccccc1Oc1ccccc1,.,1.5,.,.,.
Clc1cccc(Cl)c1/C=C/c1nc2ccccc2[nH]1,50,-0.49,i,46,98*
CC(NC(=O)c1ccccc1O)c1ccccc1 (centres undefined),100,-0.56,i,100,29
O=C1CC(/C=C/c2ccccn2)=Nc2ccccc2N1,.,-2.8,i,.,82*
C=CCNC(=S)NCC,.,-0.018,.,.,.
CCOC(=O)c1c(-c2ccccc2)oc2cc(CN(C)C)c(O)c(CN(C)C)c12,.,-1.1,+,.,100*
Cc1cccc2cc(C#N)c(SCC(=O)Nc3ccccc3N3CCOCC3)nc12,71,0.29,i,78,3
SMILES,bCat KO growth,Dynein transport,Autophagy mod,HCT116 PTEN-null,Lmaj promast
Cc1ccc(C2(CCNS(=O)(=O)c3ccc(C)cc3)CCOC(C(C)C)C2)cc1 (centres undefined),76,2.1,i,84,63*
COc1ccc(C2C(C#N)=C(/N=C/N3CCN(C)CC3)OC3=C2C(=O)CC(C)(C)C3)cc1OC (centres undefined),86,-0.29,i,88,64*
C=CCn1cnc2c(nnn2-c2ccc(C)c(Cl)c2)c1=O,.,-0.29,i,.,0
COc1ccc(-c2coc3cc4oc(=O)cc(-c5ccccc5)c4cc23)cc1F,2.6*,0.37,i,2.1*,11
O=[N+]([O-])c1ccc(Oc2ccc(Oc3ccc(C(F)(F)F)cn3)cc2)nc1,.,-0.18,.,.,.
COc1ccc(CCNC(=O)c2cc(-c3ccc(C)c(C)c3O)n[nH]2)cc1OC,94,-0.69,i,79,93*
Cc1ccc(C2(CC(=O)N3CCCC3)CCOC(C(C)C)C2)cc1 (centres undefined),95,0.043,i,94,13
O=C(NCc1cccnc1)c1ccccc1NS(=O)(=O)c1ccc(F)cc1F,.,-0.91,.,.,.
Cc1cc(O)c(/C=N/Nc2ccccc2Cl)c(=O)o1,90,-0.96,i,93,8
Cc1nn(-c2ccccc2)c(/N=C/c2ccc(O)cc2)c1-c1ccccc1,91,-0.38,i,97,52*
COc1cccc2sc(Nc3nnc(-c4ccc(F)cc4)o3)nc12,13,-0.64,i,15,96*
